# According to ChEMBL document CHEMBL4602702, “Red-Emitting Dibenzodiazepinone Derivatives as Fluorescent Dualsteric Probes for the Muscarinic Acetylcholine M2 Receptor” (J Med Chem, 2020):
# What was measured:
# [1] = biological target: T1, Muscarinic acetylcholine receptor M1 (Homo sapiens) (UniProt P11229); experiment: Displacement of [3H]-NMS from human muscarinic M1 receptor expressed in CHO cells by scintillation counting method; format: cell-based
# T1 sequence (whole entry): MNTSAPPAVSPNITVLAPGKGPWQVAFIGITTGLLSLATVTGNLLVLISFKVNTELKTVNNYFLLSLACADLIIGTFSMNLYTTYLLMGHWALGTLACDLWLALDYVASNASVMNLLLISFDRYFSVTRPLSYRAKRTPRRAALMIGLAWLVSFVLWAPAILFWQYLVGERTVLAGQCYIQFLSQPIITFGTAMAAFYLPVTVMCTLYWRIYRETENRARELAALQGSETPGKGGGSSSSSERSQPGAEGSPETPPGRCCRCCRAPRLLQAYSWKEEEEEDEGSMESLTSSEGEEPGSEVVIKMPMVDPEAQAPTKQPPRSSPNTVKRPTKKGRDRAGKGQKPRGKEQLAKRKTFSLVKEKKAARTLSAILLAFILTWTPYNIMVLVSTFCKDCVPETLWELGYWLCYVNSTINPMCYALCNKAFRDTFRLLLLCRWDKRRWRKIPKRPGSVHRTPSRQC
# [2] = biological target: T2, Muscarinic acetylcholine receptor M2 (Homo sapiens) (UniProt P08172); experiment: Displacement of [3h]-NMS from human muscarinic M2 receptor expressed in CHO cells by radioligand binding assay; format: cell-based
# T2 sequence (whole entry): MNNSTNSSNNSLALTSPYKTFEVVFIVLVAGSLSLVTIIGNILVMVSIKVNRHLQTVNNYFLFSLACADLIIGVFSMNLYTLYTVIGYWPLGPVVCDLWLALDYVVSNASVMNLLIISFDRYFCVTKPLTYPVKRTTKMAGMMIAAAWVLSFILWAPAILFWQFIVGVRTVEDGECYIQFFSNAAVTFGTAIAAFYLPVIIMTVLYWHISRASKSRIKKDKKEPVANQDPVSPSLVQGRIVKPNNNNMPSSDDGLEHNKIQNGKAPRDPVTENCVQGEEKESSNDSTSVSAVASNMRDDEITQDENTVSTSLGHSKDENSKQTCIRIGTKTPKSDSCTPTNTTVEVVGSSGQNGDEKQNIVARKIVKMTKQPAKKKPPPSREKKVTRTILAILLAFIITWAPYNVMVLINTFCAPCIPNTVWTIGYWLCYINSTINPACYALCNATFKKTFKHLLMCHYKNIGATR
# [3] = biological target: T3, Muscarinic acetylcholine receptor M2 (Homo sapiens, UniProt P08172); experiment: Displacement of 4-(2-((1E,3E)-5-((E)-1-(6-((3,5-Bis((2-(3-(1-(4-(1-(2-oxo-2-(11-oxo-10,11-dihydro-5H-dibenzo[b,e][1,4]diazepin-5-yl)ethyl)piperidin-4-yl)butyl)-1H-imidazol-4-yl)propanamido)ethyl)carbamoyl)benzyl)amino)-6-oxohexyl)-3,3-dimethyl-5-sulfoindolin-2-ylidene)penta-1,3-dien-1-yl)-3,3-dimethyl-3H-indol-1-ium-1-yl)butane-1-sulfonate Tris(hydrotrifluoroacetate) fluorescent tracer from human muscarinic M2 receptor expressed in […] cells measured after 60 mins by Hoechst H33342 dye based confocal plate reader assay; format: cell-based
# T3 sequence (P08172 whole entry): T2 sequence (whole entry)
# [4] = biological target: T3, Muscarinic acetylcholine receptor M2; experiment: Displacement of 4-(2-((1E,3E)-5-((E)-3,3-Dimethyl-1-(6-oxo-6-((2-(3-(1-(4-(1-(2-oxo-2-(11-oxo-10,11-dihydro-5H-dibenzo[b,e][1,4]diazepin-5-yl)ethyl)piperidin-4-yl)butyl)-1H-imidazol-4-yl)propanamido)ethyl)-amino)hexyl)-5-sulfoindolin-2-ylidene)penta-1,3-dien-1-yl)-3,3-dimethyl-3H-indol-1-ium-1-yl)butane-1-sulfonateHydrotrifluoroacetate fluorescent tracer from human muscarinic M2 receptor expressed in […] cells measured after 60 mins by Hoechst H33342 dye based confocal plate reader assay; format: cell-based
# [5] = biological target: T3, Muscarinic acetylcholine receptor M2; experiment: Displacement of 4-(2-((1E,3E)-5-((E)-3,3-Dimethyl-1-(6-oxo-6-((2-(4-(4-(1-(2-oxo-2-(11-oxo-10,11-dihydro-5H-dibenzo[b,e][1,4]diazepin-5-yl)ethyl)piperidin-4-yl)butyl)piperazin-1-yl)ethyl)amino)hexyl)-5-sulfoindolin-2-ylidene)penta-1,3-dien-1-yl)-3,3-dimethyl-3H-indol-1-ium-1-yl)butane-1-sulfonate Bis(hydrotrifluoroacetate) fluorescent tracer from human muscarinic M2 receptor expressed in […] cells measured after 60 mins by Hoechst H33342 dye based confocal plate reader assay; format: cell-based
# [6] = biological target: Muscarinic acetylcholine receptor M2 (Homo sapiens) (UniProt P08172); experiment: Displacement of [3H]-UR-SK259 human muscarinic M2 receptor
# [7] = biological target: T4, Muscarinic acetylcholine receptor M1 (Homo sapiens, UniProt P11229); experiment: Displacement of [3H]-QNB from truncated EGFP-fused human muscarinic M1 receptor expressed in HEK293 cells by […]; format: cell-based
# T4 sequence (P11229 whole entry): T1 sequence (whole entry)
# [8] = biological target: T3, Muscarinic acetylcholine receptor M2; experiment: Displacement of 4-(2-((1E,3E)-5-((E)-1-(6-((3,5-Bis((2-(3-(1-(4-(1-(2-oxo-2-(11-oxo-10,11-dihydro-5H-dibenzo[b,e][1,4]diazepin-5-yl)ethyl)piperidin-4-yl)butyl)-1H-imidazol-4-yl)propanamido)ethyl)carbamoyl)benzyl)amino)-6-oxohexyl)-3,3-dimethyl-5-sulfoindolin-2-ylidene)penta-1,3-dien-1-yl)-3,3-dimethyl-3H-indol-1-ium-1-yl)butane-1-sulfonate Tris(hydrotrifluoroacetate) fluorescent tracer from human muscarinic M2 receptor expressed in CHO-K9 cells by competition binding assay; format: cell-based; details: read-out: pA2 (converted)
# How it was run: (§1)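 High-content imaging competition binding at intact CHO-hM2R cells against fluorescent tracer at 10 nM. Separately, flow cytometry competition with the fluorescent tracer at 1 nM at live cells. Four-parameter logistic fits; mean ± SEM of at least two experiments in duplicate.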
# [9] = biological target: T3, Muscarinic acetylcholine receptor M2; experiment: Displacement of 4-(2-((1E,3E)-5-((E)-3,3-Dimethyl-1-(6-oxo-6-((2-(4-(4-(1-(2-oxo-2-(11-oxo-10,11-dihydro-5H-dibenzo[b,e][1,4]diazepin-5-yl)ethyl)piperidin-4-yl)butyl)piperazin-1-yl)ethyl)amino)hexyl)-5-sulfoindolin-2-ylidene)penta-1,3-dien-1-yl)-3,3-dimethyl-3H-indol-1-ium-1-yl)butane-1-sulfonate Bis(hydrotrifluoroacetate) fluorescent tracer from human muscarinic M2 receptor expressed in CHO-K9 cells by FACSCalibur flow cytometry; format: cell-based
# [10] = biological target: T3, Muscarinic acetylcholine receptor M2; experiment: Displacement of 4-(2-((1E,3E)-5-((E)-3,3-Dimethyl-1-(6-oxo-6-((2-(4-(4-(1-(2-oxo-2-(11-oxo-10,11-dihydro-5H-dibenzo[b,e][1,4]diazepin-5-yl)ethyl)piperidin-4-yl)butyl)piperazin-1-yl)ethyl)amino)hexyl)-5-sulfoindolin-2-ylidene)penta-1,3-dien-1-yl)-3,3-dimethyl-3H-indol-1-ium-1-yl)butane-1-sulfonate Bis(hydrotrifluoroacetate) fluorescent tracer from human muscarinic M2 receptor expressed in CHO-K9 cells by competition binding assay; format: cell-based; details: read-out: pA2 (converted); how it was run: as §1
# [11] = biological target: T3, Muscarinic acetylcholine receptor M2; experiment: Displacement of 4-(2-((1E,3E)-5-((E)-3,3-Dimethyl-1-(6-oxo-6-((2-(3-(1-(4-(1-(2-oxo-2-(11-oxo-10,11-dihydro-5H-dibenzo[b,e][1,4]diazepin-5-yl)ethyl)piperidin-4-yl)butyl)-1H-imidazol-4-yl)propanamido)ethyl)-amino)hexyl)-5-sulfoindolin-2-ylidene)penta-1,3-dien-1-yl)-3,3-dimethyl-3H-indol-1-ium-1-yl)butane-1-sulfonateHydrotrifluoroacetate fluorescent tracer from human muscarinic M2 receptor expressed in CHO-K9 cells by competition binding assay; format: cell-based; details: read-out: pA2 (converted); how it was run: as §1
smiles,measurement,setting,value
Cc1scc2c1N(C(=O)CN1CCN(CCCCCCCCCCNC(=O)Cc3ccc4c(c3)C(C)(C)C3=C5C=C6C7=[N+](CCC6OC5CCN34)c3ccc(S(=O)(=O)[O-])cc3C7(C)C)CC1)c1ccccc1NC2=O (centres undefined),pK,[1],10.5
same,pK,[2],10.3
O=C1CCCN1CC#CCN1CCCC1 [OXOTREMORINE],Ki,[3],1780 nM
same,Ki,[4],1020 nM
same,Ki,[5],851 nM
CCC(=O)NCc1cc(C(=O)NCCN2CCC(N3CCC(n4c(=O)[nH]c5ccccc54)CC3)CC2)cc(C(=O)NCCN2CCN(CCCCC3CCN(CC(=O)N4c5ccccc5NC(=O)c5ccccc54)CC3)CC2)c1,Kd,[6],0.813 nM
O=C(CCC1=[N+]2C(=Cc3ccc(-c4cccs4)n3[B-]2(F)F)C=C1)NCCOCCOCCOCCOCCOCCOCCCN1CCN(CC(=O)N2c3ccccc3C(=O)Nc3cccnc32)CC1,Ki,[7],8.91 nM
C[N+](C)(CCCCCC[N+](C)(C)CCCN1C(=O)c2ccccc2C1=O)CCCN1C(=O)c2ccccc2C1=O,Kb,[8],200 nM
same,Ki,[3],851 nM
same,Ki,[9],407 nM
same,Ki,[4],646 nM
same,Ki,[5],1410 nM
same,Kb,[10],148 nM
same,Kb,[11],457 nM
